NTR1 ag: agonists of human neurotensin receptor NTR1 | P30989 | NTR1-U2OS beta-arrestin-GFP spot imaging, agonist mode | activation, % at 20 µM | 330,000 tested, 0.17% active | AID 493036;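 active = activation at or above 40% of the spot to cytoplasm intensity ratio, with at least 20 cells analyzed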
Arrestin-AP2 inh: blocks beta-arrestin peptide binding to AP2 adaptin; FITC-arrestin peptide / GST-AP2 beads, flow cytometry; AP2 beta2 appendage carries R879A mutation; inhibition, % at 10 µM; 340,000 tested, 0.31% active; AID 504490;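 active = inhibition above a set limit, near 3 SD of compounds lacking own fluorescence, cut at about 54% in these data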
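System: GST-tagged AP2 beta2-adaptin appendage (R879A) on 4 µm glutathione beads / Reagent: FITC-arrestin peptide, 50 nM / Detection: HyperCyt-sampled flow cytometry, FL1 channel, ex 488/em 535 nm / Timing: 12 min plus 1 h, RT / Buffer or medium: PBS plus Tween 20 (0.05%) and BSA (0.1%)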
GRK2 aptamer HTS: inhibitors of human GRK2 displacing RNA aptamer; P25098; bead flow cytometry, FAM-aptamer displacement from GRK2; inhibition of aptamer binding, % at 10 µM; 330,000 tested, 0.59% active; AID 488847;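 active = inhibition of aptamer binding above 40%, roughly 3 SD of noise, on plates passing a quality check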;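 note: median bead fluorescence of bound FAM aptamer so fluorescent compounds give negative values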
Target sequence (P25098 whole entry, looked up): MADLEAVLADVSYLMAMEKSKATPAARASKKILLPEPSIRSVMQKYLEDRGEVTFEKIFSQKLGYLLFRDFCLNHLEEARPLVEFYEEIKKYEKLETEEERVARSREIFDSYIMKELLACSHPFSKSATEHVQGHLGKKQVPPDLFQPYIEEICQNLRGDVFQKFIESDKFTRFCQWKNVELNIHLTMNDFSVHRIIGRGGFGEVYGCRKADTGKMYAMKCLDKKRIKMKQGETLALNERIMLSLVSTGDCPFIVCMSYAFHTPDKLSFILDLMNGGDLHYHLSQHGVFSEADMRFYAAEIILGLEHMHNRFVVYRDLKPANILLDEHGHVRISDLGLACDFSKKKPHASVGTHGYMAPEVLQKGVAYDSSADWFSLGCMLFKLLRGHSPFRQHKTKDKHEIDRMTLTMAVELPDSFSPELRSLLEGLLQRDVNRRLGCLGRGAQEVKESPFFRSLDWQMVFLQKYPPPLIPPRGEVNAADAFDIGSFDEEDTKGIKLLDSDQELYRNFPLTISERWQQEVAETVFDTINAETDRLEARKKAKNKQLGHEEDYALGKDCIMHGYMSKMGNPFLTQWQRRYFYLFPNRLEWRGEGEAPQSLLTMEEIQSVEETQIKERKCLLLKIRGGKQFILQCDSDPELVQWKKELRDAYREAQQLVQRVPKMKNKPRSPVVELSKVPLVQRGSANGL
Lipid droplet: modulators of hepatic lipid droplet formation; AML12 mouse hepatocytes, oleate lipid droplets, BODIPY imaging; 240,000 tested, 0.4% active; inhibition, % at 6.5 µM; AID 1656;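 active = lipid droplet intensity inhibited by at least 50%, with more than 500 cells counted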
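Assay system: AML12 mouse liver cells | Compound: 6.5 µM single-point dosing | Schedule: Overnight exposure | Technique: Fluorescence imaging, 20x objective, two fields per well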
B2AR ag: agonists of human beta-2 adrenergic receptor inducing internalization; P07550; response, % (test concentration not listed); 340,000 tested, 0.43% active; Am2.2-beta2AR cells, FAP receptor internalization, flow cytometry;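 active = response above a set limit, near 3 SD of response in nonfluorescent compounds, cut at about 42% in these data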
TAG inh: reduces triacylglycerol accumulation in H9c2 cells | Nile Red lipid (TAG) fluorescence; cells loaded with 200 µM oleic acid | inhibition, % at 12.5 µM | 230,000 tested, 0.66% active;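 active = pattern-corrected inhibition of lipid staining of at least 50% with the nuclear-stain viability signal not falling by more than 50%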
Beta2AR ag CP1: agonists of human beta-2 adrenergic receptor; 1,100 tested, 25% active; shares compounds with B2AR ag; Am2.2-beta2AR cells, FAP surface receptor, flow cytometry; active compounds read low; AID 540358; percent response (surface receptor), % at 10 µM;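 active = surface receptor percent response at or below 58%, roughly 3 SD from nonfluorescent compounds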
FAP fluor counter: counter-screen for beta-2AR agonists: fluorescence in Am2.2 cells | shares compounds with B2AR ag | FAP fluorogen flow cytometry, fluorescence counterscreen; active compounds read low | calls only at 10 µM | 1,100 tested, under 10 active | AID 588765;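 active = percent response below a set limit in fluorescence channel 1 and below 50% in channel 8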
Hits are given with their value; i = inactive; nt = no result shown. An excerpt weighted towards active compounds, which were near 2% of everything screened.

SMILES	NTR1 ag	Arrestin-AP2 inh	GRK2 aptamer HTS	Lipid droplet	B2AR ag	TAG inh	Beta2AR ag CP1	FAP fluor counter
CCOc1ccc2nc(NC(=O)CSc3nc4cccnc4n3C)sc2c1	i	i	i	nt	49.5	i	i	i
CNC[C@H](NC[C@@H](NCCCc1ccccc1)c1ccccc1)[C@H](C)O	i	i	i	i	55.1	i	i	i
CN1CCN(CCc2nc3cc(NC(=O)COc4ccc(Cl)cc4)ccc3n2C)CC1	i	i	i	i	47	nt	i	i
O=[N+]([O-])c1ccc(/C=C/c2ccc3ccccc3n2)cc1	i	i	i	i	i	i	nt	nt
COc1cc(NS(=O)(=O)c2c(C)oc3c(F)c(F)c(F)c(F)c23)cc(OC)c1OC	i	i	i	i	i	i	nt	nt
CCCn1c(C(C)Nc2nc(-c3ccc(Cl)c([N+](=O)[O-])c3)cs2)nc2ccccc21 (configuration not stated)	i	i	i	nt	i	nt	nt	nt
CCc1nnc(NC(=O)CSc2nc3cc(OC)ccc3cc2C)s1	i	i	i	i	i	i	nt	nt
COc1ccc(-n2ccnc(SCC(=O)NC3CCCCC3)c2=O)cc1	i	i	i	i	93	nt	i	i
NC(=O)CC(NC(=O)c1ccccc1)c1ccc(NCCCN2CCCC2=O)c([N+](=O)[O-])c1 (configuration not stated)	i	i	i	i	90.1	i	36.3	i
CCOc1cc(CNCCc2ccc(S(N)(=O)=O)cc2)ccc1OCc1ccccc1	nt	i	i	nt	i	nt	i	i
CCN(Cc1ccccc1)S(=O)(=O)c1cc(C(=O)NC(C)C2CC3CCC2C3)ccc1OC (configuration not stated)	i	i	i	i	48.9	i	51.7	i
CCc1ccc(OCCOCC(O)CNC(C)CC)cc1 (configuration not stated)	i	i	i	i	74.2	i	i	i
CC(C)Cc1nc2oc3c(Cl)ncnc3c2c2c1CCCC2	i	i	i	i	i	i	nt	nt
COc1ccccc1CNCC(O)Cn1c2ccccc2c2ccccc21 (configuration not stated)	i	i	i	i	54.9	i	i	i
CC1CC(C)(C)NC2(CCCC2)N1 (configuration not stated)	nt	i	nt	nt	i	i	nt	nt
O=C(Nc1ccc2oc(-c3ccccc3F)nc2c1)c1ccccc1F	i	i	i	i	i	i	i	i
O=S(=O)(Nc1cccc(S(=O)(=O)N2CCOCC2)c1)c1ccc2c(c1)OCCO2	i	i	i	i	i	i	nt	nt
COC(=O)c1c(NC(NC(=O)C(C)C)C(Cl)(Cl)Cl)sc2c1CCC2 (configuration not stated)	i	i	i	i	i	nt	nt	nt
C=CCOc1c(/C=N\NC(N)=O)cccc1OC	i	i	i	i	i	i	nt	nt
NC(=O)CC(NC(=O)c1ccccc1)c1ccc(N2CCN(c3ccccn3)CC2)c([N+](=O)[O-])c1 (configuration not stated)	i	i	i	i	i	i	i	i
CC1(C)Cc2c(c(N3CCOCC3)nc3sc(-c4ccc(C(=O)O)o4)c(N)c23)CO1	i	i	i	i	i	i	nt	nt
O=C1C(O)CC2c3ccccc3CC3(CCCC3)N12 (configuration not stated)	i	i	i	nt	i	i	i	i
CCOC(=O)N1CCN(Cc2c(F)cccc2F)CC1	i	i	i	i	51.5	i	i	i
CC(C)(C)c1ccc(C(=O)NCCC(=O)NNC(=O)COc2ccccc2F)cc1	i	i	i	nt	i	i	nt	nt
CC(C)Cc1nc2oc3c(NCC(C)O)ncnc3c2c2c1CCCC2 (configuration not stated)	i	i	i	i	i	i	i	i
SMILES	NTR1 ag	Arrestin-AP2 inh	GRK2 aptamer HTS	Lipid droplet	B2AR ag	TAG inh	Beta2AR ag CP1	FAP fluor counter
O=C(Nc1ccc2oc(-c3ccc4ccccc4c3)nc2c1)c1ccc2c(c1)OCCO2	i	i	i	nt	42.9	nt	20.2	i
CN(C(=O)c1ccc(NC(=O)Cc2cccc(NC(=O)C3CCN(C(=O)C4CCC4)CC3)c2)cc1)C1CC1	nt	i	nt	nt	i	i	i	i
O=C1CC(c2ccccc2Cl)=NN(c2ncnc3ccccc23)C1=O	i	i	i	i	i	i	nt	nt
O=C(Nc1ccc2nc(-c3cccs3)c(-c3cccs3)nc2c1)N1CCOCC1	i	i	i	i	59.1	nt	20.2	i
CCS(=O)(=O)C(C)(CCl)C(=O)Nc1ccc(C(=O)OC)cc1 (configuration not stated)	i	i	i	i	i	i	nt	nt
O=C(NCCCO)Nc1ccc2nc(-c3ccco3)c(-c3ccco3)nc2c1	i	nt	i	i	nt	nt	nt	nt
Cc1ccc(OCC(=O)Nc2ccc3c(c2)nc(CCN2CCN(C)CC2)n3C)cc1	i	i	i	i	i	i	i	i
CN(C)CCNc1ncnc2c1sc1nc(N3CCCC3)c3c(c12)CC(C)(C)OC3	i	i	i	i	72	i	35	i
Cc1nn(C)cc1/C=N\NC(=O)c1csc2c1CCCC2	i	i	i	i	i	i	nt	nt
O=C(OCc1c(F)cccc1Cl)c1cnc2ccccc2n1	i	i	i	i	46.1	nt	i	i
CCC(NC(C)C)C(O)c1ccc(O)c(O)c1 (configuration not stated)	i	i	i	i	i	i	42.3	i
CCOC(=O)N1CCN(c2ncnc3c2[nH]c2ccc(OC)cc23)CC1	i	i	i	nt	90.5	i	i	i
CN(C)c1nc(/C=C(\C#N)C(N)=O)c(Cl)n1-c1ccc(F)cc1	i	i	i	i	i	i	nt	nt
COc1ccc(C(=O)Nc2nc3cc4c(cc3s2)OCCO4)c(OC)c1	i	i	i	i	54.1	i	i	i
O=S(=O)(Nc1ccccc1)c1ccc(-c2cnc(C3CC3)o2)cc1	i	i	i	i	i	nt	nt	nt
CC(c1ccccc1)n1ccnc1CO (configuration not stated)	nt	nt	nt	nt	nt	i	nt	nt
COC(=O)CCC(=O)NS(=O)(=O)c1ccc(N=NN2CCOCC2)cc1	i	i	i	i	i	i	nt	nt
CCC(CO)Nc1ccc(-c2nn(C)c(=O)c3ccccc23)cc1[N+](=O)[O-] (configuration not stated)	i	i	i	i	i	nt	nt	nt
O=C(/C=C/CCc1ccc2c(c1)OCO2)N1CCCCC1	i	i	i	nt	i	nt	nt	nt
CN(CC(=O)N1CCN(c2ccccn2)CC1)S(=O)(=O)c1ccc(Cl)cc1	i	i	i	i	110	nt	33	i
C[C@H](CO)N1C[C@H](C)[C@@H](CN(C)C)Oc2c(NS(=O)(=O)c3ccccc3)cccc2C1=O	i	i	i	nt	i	i	nt	nt
